≈ marks a conversion by molar mass, not a printed value.
Key:
[1] = system: Mycobacterium tuberculosis; test: Antimycobacterial activity against Mycobacterium tuberculosis H37Ra ATCC 25177 after 7 days by Alamar Blue assay; type: functional; conditions: H37Ra ATCC 25177, 168 h
In short: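 Log-phase culture washed and resuspended in supplemented Middlebrook 7H9GC broth, adjusted to McFarland No. 1, then diluted 1:20. Equal volumes of culture and DMSO-prepared compound dilutions were tested in duplicate for 7 days. 10% AlamarBlue was added, with 570/600 nm readings for background and after 24 h reincubation. Blue meant no growth, pink meant growth. MIC was the lowest concentration without visible growth.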

[2] = system: Mycobacterium avium complex sp.; test: Antimycobacterial activity against Mycobacterium avium complex CIT19/06 clinical isolate after 5 days by Alamar Blue assay; type: functional; conditions: CIT19/06, 120 h
Mycobacterium avium = test: Antimycobacterial activity against Mycobacterium avium subsp. paratuberculosis CIT03 clinical isolate after 11 days by Alamar Blue assay; type: functional; conditions: CIT03, 264 h
Plasmodium berghei = test: Antimalarial activity against liver stage of firefly luciferase-expressing Plasmodium berghei infected in human HuH7 cells measured after 48 hrs post parasite addition by luciferase-based luminescence assay; type: functional, organism-based; conditions: Huh-7, 48 h
In short: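 HuH7 hepatoma cells seeded at 1.0 × 10^4 per well the day before infection. Drug-containing medium was added 1 h before 1.0 × 10^4 sporozoites, followed by centrifugation at 1800 × g for 5 min. Infection load was read by bioluminescence 48 h later, and host viability by CellTiter-Blue. IC50 came from nonlinear regression of normalized dose-response curves.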

L6 = test: Cytotoxicity against rat L6 cells after 70 hrs by Alamar Blue-based assay; type: cell-based; conditions: L6, 70 h
In short: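 Rat skeletal myoblast L-6 cells, 4000 per well, in RPMI 1640 with 10% FBS and L-glutamine. Eleven 3-fold serial dilutions spanning 100 to 0.002 were tested for 70 h. Alamar Blue was then added for 2 h and fluorescence read at ex 536 / em 588 nm. IC50 came from linear regression of sigmoid curves, averaged over two replicate experiments, with podophyllotoxin as control.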

Structure (SMILES)	MIC [1] [µg/mL]	MIC [2] [µg/mL]	MIC (Mycobacterium avium) [µg/mL]	IC50 (Plasmodium berghei) [nM]	IC50 (L6) [µg/mL]
COc1cc(NC(C)CCCNC(=O)NNC(=O)Nc2ccc(C(F)(F)F)cc2)c2ncccc2c1 (stereo not drawn)	128 (≈ 254 µM)	128 (≈ 254 µM)	128 (≈ 254 µM)	74.9	–
COc1cc(NC(C)CCCNC(=O)NCc2ccncc2)c2ncccc2c1 (stereo not drawn)	32 (≈ 81.3 µM)	32 (≈ 81.3 µM)	32 (≈ 81.3 µM)	–	–
COc1ccc(/C(=N/NC(=O)NNC(=O)NCCCC(C)Nc2cc(OC)cc3cccnc23)c2ccccc2)cc1 (stereo not drawn)	2 (≈ 3.51 µM)	16 (≈ 28.1 µM)	4 (≈ 7.02 µM)	–	–
NNC(=O)c1ccncc1 [ISONIAZID]	5 (≈ 36.5 µM)	> 256	> 256	–	–
COc1cc(NC(C)CCCNC(=O)N(C)C(c2ccccc2)c2ccccc2)c2ncccc2c1 (stereo not drawn)	128 (≈ 265 µM)	128 (≈ 265 µM)	128 (≈ 265 µM)	–	80.5 (≈ 167 µM)
CO[C@H]1/C=C/O[C@@]2(C)Oc3c(C)c(O)c4c(O)c(c(/C=N/N5CCN(C)CC5)c(O)c4c3C2=O)NC(=O)/C(C)=C\C=C\[C@H](C)[C@H](O)[C@@H](C)[C@@H](O)[C@@H](C)[C@H](OC(C)=O)[C@@H]1C [RIFAMPIN]	8 (≈ 9.72 µM)	30 (≈ 36.5 µM)	90 (≈ 109 µM)	–	–
COc1cc(NC(C)CCCNC(=O)NNC(=O)Nc2cccc(O)c2)c2ncccc2c1 (stereo not drawn)	128 (≈ 283 µM)	256 (≈ 566 µM)	128 (≈ 283 µM)	–	–
COc1cc(NC(C)CCCNC(=O)/C(C)=C/c2ccccc2)c2ncccc2c1 (stereo not drawn)	–	–	–	724	> 100
COc1cc(NC(C)CCCNC(=O)/C=C/c2ccc(C(F)(F)F)cc2)c2ncccc2c1 (stereo not drawn)	32 (≈ 69.9 µM)	128 (≈ 280 µM)	64 (≈ 140 µM)	–	–
COc1cc(NC(C)CCCNC(=O)NNC(=O)Nc2ccc(Cl)cc2)c2ncccc2c1 (stereo not drawn)	128 (≈ 272 µM)	256 (≈ 544 µM)	128 (≈ 272 µM)	42	–
COc1cc(NC(C)CCCNC(=O)/C=C/c2ccccc2)c2ncccc2c1 (stereo not drawn)	16 (≈ 41.1 µM)	32 (≈ 82.2 µM)	16 (≈ 41.1 µM)	–	–
COc1cc([C@@H]2c3cc4c(cc3[C@H](O)[C@H]3COC(=O)[C@H]23)OCO4)cc(OC)c1OC [PODOFILOX]	–	–	–	–	0.007 (≈ 0.0169 µM)
COc1cc(NC(C)CCCNC(=O)NCCO)c2ncccc2c1 (stereo not drawn)	32 (≈ 92.4 µM)	64 (≈ 185 µM)	64 (≈ 185 µM)	–	–
COc1cc(NC(C)CCCNC(=O)NNC(=O)Nc2cccc(Br)c2)c2ncccc2c1 (stereo not drawn)	128 (≈ 248 µM)	256 (≈ 497 µM)	128 (≈ 248 µM)	182	20 (≈ 38.8 µM)
COc1cc(NC(C)CCCNC(=O)NNC(=O)N(C)C(c2ccccc2)c2ccccc2)c2ncccc2c1 (stereo not drawn)	64 (≈ 118 µM)	64 (≈ 118 µM)	64 (≈ 118 µM)	–	–
COc1ccc(/C=C/C(=O)NCCCC(C)Nc2cc(OC)cc3cccnc23)cc1 (stereo not drawn)	64 (≈ 153 µM)	128 (≈ 305 µM)	64 (≈ 153 µM)	–	> 100
COc1cc(NC(C)CCCNC(=O)NNC(=O)Nc2cccc(F)c2)c2ncccc2c1 (stereo not drawn)	128 (≈ 282 µM)	256 (≈ 563 µM)	128 (≈ 282 µM)	–	–
COc1cc(NC(C)CCCNC(=O)NC2CCCC2)c2ncccc2c1 (stereo not drawn)	16 (≈ 43.2 µM)	32 (≈ 86.4 µM)	16 (≈ 43.2 µM)	–	–
COc1ccc(/C(=N/NC(=O)NCCCC(C)Nc2cc(OC)cc3cccnc23)c2ccccc2)cc1 (stereo not drawn)	128 (≈ 250 µM)	256 (≈ 500 µM)	128 (≈ 250 µM)	–	> 100
COc1cc(NC(C)CCCNC(=O)NC2CCCCC2)c2ncccc2c1 (stereo not drawn)	16 (≈ 41.6 µM)	32 (≈ 83.2 µM)	16 (≈ 41.6 µM)	–	–
COc1cc(NC(C)CCCN)c2ncccc2c1.O=P(O)(O)O.O=P(O)(O)O (stereo not drawn) [PRIMAQUINE PHOSPHATE]	32	32	32	–	–
COc1cc(NC(C)CCCNC(=O)/C=C/c2cccc(C(F)(F)F)c2)c2ncccc2c1 (stereo not drawn)	32 (≈ 69.9 µM)	128 (≈ 280 µM)	32 (≈ 69.9 µM)	–	–
COc1cc(NC(C)CCCNC(=O)NCCCC(C)Nc2cc(OC)cc3cccnc23)c2ncccc2c1 (stereo not drawn)	128 (≈ 235 µM)	256 (≈ 470 µM)	128 (≈ 235 µM)	–	> 100
COc1cc(NC(C)CCCNC(=O)Nc2ccc(O)cc2)c2ncccc2c1 (stereo not drawn)	128 (≈ 324 µM)	256 (≈ 649 µM)	128 (≈ 324 µM)	–	14.8 (≈ 37.5 µM)
COc1cc(NC(C)CCCNC(=O)NNC(=O)Nc2ccc(F)cc2)c2ncccc2c1 (stereo not drawn)	–	–	–	1870	–
COc1cc(NC(C)CCCNC(=O)NNC(=O)NCCCC(C)Nc2cc(OC)cc3cccnc23)c2ncccc2c1 (stereo not drawn)	2 (≈ 3.32 µM)	16 (≈ 26.5 µM)	4 (≈ 6.64 µM)	–	–
COc1cc(NC(C)CCCNC(=O)NNC(=O)Nc2cccc(Cl)c2)c2ncccc2c1 (stereo not drawn)	128 (≈ 272 µM)	256 (≈ 544 µM)	128 (≈ 272 µM)	–	–
COc1cc(NC(C)CCCNC(=O)Nc2ccc(Cl)c(C(F)(F)F)c2)c2ncccc2c1 (stereo not drawn)	16 (≈ 33.3 µM)	16 (≈ 33.3 µM)	16 (≈ 33.3 µM)	–	–
